These results are taken from ChEMBL document CHEMBL1134728, “Heterocyclic substituted anthralin derivatives as inhibitors of keratinocyte growth and inducers of differentiation” (Bioorg Med Chem Lett, 2001).

SMILES strings stand for the structures.

Assay [1] is described as follows: Deoxyribose degradation measured as hydroxyl radical generation in HaCaT cell at 75 uM expressed as malondialdehyde released. In kind it is functional, Homo sapiens.
Assay [2] in a line: Antiproliferative activity against growth of HaCaT cell was determined. In kind it is functional, cell-based. The note with it: Homo sapiens.
Assay [3] in a line: Compound was tested for the induction of HaCaT keratinocyte differentiation at 1 uM expressed as the amount of cross-linked protein in cornified envelope assay. In kind it is functional, Homo sapiens. An outline of the steps:
(§1)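 Terminal differentiation of HaCaT keratinocytes measured as insoluble cross-linked protein envelopes, using a modified method; protein in envelope preparations quantified by Bradford. Value is the difference in cross-linked protein per mg protein between treated and vehicle-control cells; means ± SEM of three independent experiments; significance vs vehicle p < 0.05.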

A short description of assay [4]: Compound was tested for the induction of HaCaT keratinocyte differentiation at 5 uM expressed as the amount of cross-linked protein in cornified envelope assay. In kind it is functional, Homo sapiens. An outline of the steps: as §1
Assay [5] in a line: Compound was tested for the induction of HaCaT keratinocyte differentiation at 10 uM expressed as the amount of cross-linked protein in cornified envelope assay. The format is functional, Homo sapiens. An outline of the steps:
as §1

A short description of assay [6]: Activity of LDH release in HaCaT cells after treatment with 2 uM concentration of the compound. The format is functional, Homo sapiens. An outline of the steps: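 LDH activity (mU) released into the HaCaT culture medium after compound treatment, taken as a marker of plasma membrane integrity and cytotoxicity; compared against vehicle controls; N=3.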

As for `O=C1c2c(O)cccc2C(C(=O)c2ccccc2)c2cccc(O)c21`, the DD in assay [1] was 2.31 uM mM-1. The half-maximal inhibitory concentration (IC50) in assay [2] is above 5 µM.

In the case of `O=C1c2c(O)cccc2C(C(=O)c2ccsc2)c2cccc(O)c21`, in assay [1], the DD is recorded as 0.82 uM mM-1. Further, the “Amount of cross-linked protein” value is -0.6 (ug of cross-linked protein) (mg of protein)-1 in assay [3], 0.6 (ug of cross-linked protein) (mg of protein)-1 in assay [4] and 3.4 (ug of cross-linked protein) (mg of protein)-1 in assay [5]. For the same molecule, the IC50 in assay [2] was above 5 µM.

With `O=C1c2c(O)cccc2C(C(=O)/C=C/c2cccs2)c2cccc(O)c21`, in assay [1], the DD is given as 1.13 uM mM-1. For the same molecule, the entries for the “Amount of cross-linked protein” value in assay [3], in assay [4] and in assay [5] were 2 (ug of cross-linked protein) (mg of protein)-1, 5 (ug of cross-linked protein) (mg of protein)-1 and 5.6 (ug of cross-linked protein) (mg of protein)-1, respectively. This molecule also had an LDH release in assay [6] of 166 mU. The molecule further yielded an IC50 in assay [2] of 4.2 µM.

As to `O=C1c2c(O)cccc2C(C(=O)c2ccc[nH]2)c2cccc(O)c21`, the DD in assay [1] is recorded as 1.77 uM mM-1. For the same molecule, the “Amount of cross-linked protein” value is 2.3 (ug of cross-linked protein) (mg of protein)-1 in assay [3], 5.7 (ug of cross-linked protein) (mg of protein)-1 in assay [4] and 6.5 (ug of cross-linked protein) (mg of protein)-1 in assay [5]. In assay [6], this molecule registered an LDH release of 202 MU. The molecule further displayed an IC50 in assay [2] of 0.6 µM.

`O=C1c2c(O)cccc2C(C(=O)c2cc3ccccc3[nH]2)c2cccc(O)c21`: in assay [1], the DD was 0.17 uM mM-1. The “Amount of cross-linked protein” value is recorded as 2 (ug of cross-linked protein) (mg of protein)-1 in assay [3], 4.8 (ug of cross-linked protein) (mg of protein)-1 in assay [4] and 5.7 (ug of cross-linked protein) (mg of protein)-1 in assay [5]. The molecule further registered an LDH release in assay [6] of 167 mU. This molecule showed an IC50 in assay [2] of 0.7 µM.

As for `O=C1c2c(O)cccc2C(C(=O)c2ccco2)c2cccc(O)c21`, the DD in assay [1] is given as 0.41 uM mM-1. Further, the entries for the “Amount of cross-linked protein” value in assay [3], in assay [4] and in assay [5] were 0.5 (ug of cross-linked protein) (mg of protein)-1, 3.5 (ug of cross-linked protein) (mg of protein)-1 and 5.8 (ug of cross-linked protein) (mg of protein)-1, respectively. This molecule gave an LDH release in assay [6] of 242 mU. Also, in assay [2], the 50% inhibitory concentration (IC50) came out at 1.2 µM.

Consider `O=C1c2c(O)cccc2C(C(=O)c2cccs2)c2cccc(O)c21`, for which, in assay [1], the DD is on record as 0.65 uM mM-1. Also, the “Amount of cross-linked protein” value in assay [3] is on record as -0.9 (ug of cross-linked protein) (mg of protein)-1; in assay [4], 0.7 (ug of cross-linked protein) (mg of protein)-1; in assay [5], 3.7 (ug of cross-linked protein) (mg of protein)-1. In addition, the IC50 in assay [2] is above 5 µM.

Consider `O=C1c2c(O)cccc2C(C(=O)/C=C/c2ccco2)c2cccc(O)c21`, for which, in assay [1], the DD is 1.69 uM mM-1. Also, the results for the “Amount of cross-linked protein” value in assay [3], in assay [4] and in assay [5] were -0.2 (ug of cross-linked protein) (mg of protein)-1, 0.6 (ug of cross-linked protein) (mg of protein)-1 and 1.9 (ug of cross-linked protein) (mg of protein)-1, respectively. Also, the LDH release in assay [6] is 147 mU. In assay [2], this molecule registered an IC50 of 1.5 µM.

In the case of `O=C1c2c(O)cccc2Cc2cccc(O)c21` [ANTHRALIN], the DD in assay [1] is listed as 2.89 uM mM-1. Moreover, the entries for the “Amount of cross-linked protein” value in assay [3], in assay [4] and in assay [5] were 3.7 (ug of cross-linked protein) (mg of protein)-1, 4.9 (ug of cross-linked protein) (mg of protein)-1 and 5.8 (ug of cross-linked protein) (mg of protein)-1, respectively. This molecule gave an LDH release in assay [6] of 294 mU. The molecule further gave an IC50 in assay [2] of 0.7 µM.

Consider `O=C1c2cccc(O)c2C(=O)c2c(O)cccc21` [DANTHRON], for which the “Amount of cross-linked protein” value is 0.6 (ug of cross-linked protein) (mg of protein)-1 in assay [3], -0.1 (ug of cross-linked protein) (mg of protein)-1 in assay [4] and 0 (ug of cross-linked protein) (mg of protein)-1 in assay [5].

One may read the IC50 as the point on the concentration scale where inhibition reaches its midpoint.
